Laboratory results: ChEMBL document CHEMBL1136939, “Fluorinated isatin derivatives. Part 2. New N-substituted 5-pyrrolidinylsulfonyl isatins as potential tools for molecular imaging of caspases in apoptosis” (J Med Chem, 2009)

Tests used:
Caspase-7 = biological target: T1, Caspase-7 (Homo sapiens, UniProt P55210); assay: Inhibition of human recombinant caspase 7 assessed as accumulation of cleaved fluorogenic 7-amino-4-methylcoumarin after 10 mins
T1 sequence (P55210 whole entry): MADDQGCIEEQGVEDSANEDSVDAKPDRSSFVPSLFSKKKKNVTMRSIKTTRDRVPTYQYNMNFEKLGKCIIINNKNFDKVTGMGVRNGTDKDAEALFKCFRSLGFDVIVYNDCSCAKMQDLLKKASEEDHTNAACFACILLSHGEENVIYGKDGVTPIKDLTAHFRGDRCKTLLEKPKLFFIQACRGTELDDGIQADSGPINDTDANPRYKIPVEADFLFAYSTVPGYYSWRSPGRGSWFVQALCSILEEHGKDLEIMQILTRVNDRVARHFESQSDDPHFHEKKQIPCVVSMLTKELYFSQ
Outline: (§1)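 Ac-DEVD-AMC substrate, 10 µM final. Enzyme at 0.5 units per assay is preincubated 10 min at 37 °C in reaction buffer with compound in DMSO at 5 pM–500 µM final. Substrate reacts a further 10 min. AMC fluorescence is read at 360/460 nm. IC50 by nonlinear regression, mean ± SD of three assays.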

Caspase-6 = biological target: T2, Caspase-6 (Homo sapiens, UniProt P55212); assay: Inhibition of human recombinant caspase 6 assessed as accumulation of cleaved fluorogenic 7-amino-4-methylcoumarin after 10 mins
T2 sequence (P55212 whole entry): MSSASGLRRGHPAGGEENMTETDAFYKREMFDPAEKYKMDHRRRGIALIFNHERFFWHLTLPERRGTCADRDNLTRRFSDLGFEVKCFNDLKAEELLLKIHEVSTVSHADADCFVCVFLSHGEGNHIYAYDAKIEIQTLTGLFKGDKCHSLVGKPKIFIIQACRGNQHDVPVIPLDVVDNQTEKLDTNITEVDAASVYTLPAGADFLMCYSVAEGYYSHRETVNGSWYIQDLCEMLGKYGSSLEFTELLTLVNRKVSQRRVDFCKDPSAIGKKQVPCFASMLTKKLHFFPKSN
Outline: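 Substrate Ac-VEID-AMC at 10 µM final, added after the enzyme (0.5 units per assay) has been preincubated 10 min at 37 °C with compound in DMSO at single doses of 5 pM–500 µM. Reaction runs 10 min, then AMC is read at ex 360, em 460 nm. IC50 by nonlinear regression; mean ± SD, n=3.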

Caspase-3 = biological target: T3, Caspase-3 (Homo sapiens, UniProt P42574); assay: Inhibition of human recombinant caspase 3 assessed as accumulation of cleaved fluorogenic 7-amino-4-methylcoumarin after 10 mins; outline: as §1
T3 sequence (P42574 whole entry): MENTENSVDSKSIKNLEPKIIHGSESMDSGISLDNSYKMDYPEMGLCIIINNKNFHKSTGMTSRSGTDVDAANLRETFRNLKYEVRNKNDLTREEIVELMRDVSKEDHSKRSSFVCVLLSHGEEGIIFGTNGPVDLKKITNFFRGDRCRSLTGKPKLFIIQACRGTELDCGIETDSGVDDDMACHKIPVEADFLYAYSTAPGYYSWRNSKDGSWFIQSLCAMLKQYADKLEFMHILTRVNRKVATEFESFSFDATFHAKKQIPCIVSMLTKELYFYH

Caspase-1 = biological target: T4, Caspase-1 (Homo sapiens, UniProt P29466); assay: Inhibition of human recombinant caspase 1 assessed as accumulation of cleaved fluorogenic 7-amino-4-methylcoumarin after 10 mins
T4 sequence (P29466 whole entry): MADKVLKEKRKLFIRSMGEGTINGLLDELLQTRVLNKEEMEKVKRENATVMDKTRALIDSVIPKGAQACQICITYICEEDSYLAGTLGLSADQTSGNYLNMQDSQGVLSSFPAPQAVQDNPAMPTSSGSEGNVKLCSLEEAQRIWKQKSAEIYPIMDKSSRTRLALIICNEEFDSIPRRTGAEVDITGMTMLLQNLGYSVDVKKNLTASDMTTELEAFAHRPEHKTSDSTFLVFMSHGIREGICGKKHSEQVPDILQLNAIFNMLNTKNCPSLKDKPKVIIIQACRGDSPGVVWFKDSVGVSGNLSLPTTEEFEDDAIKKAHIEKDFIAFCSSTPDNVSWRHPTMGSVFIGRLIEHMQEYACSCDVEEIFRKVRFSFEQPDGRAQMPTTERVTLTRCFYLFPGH
Outline: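 Ac-YVAD-AMC substrate, 10 µM final. Enzyme at 0.5 units per assay is preincubated 10 min at 37 °C with compound in DMSO, single doses 5 pM–500 µM final. Substrate is then added and reacts 10 more min. AMC is read at ex 360/em 460 nm. IC50 comes from nonlinear regression, mean ± SD of three assays.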

SMILES	IC50 (Caspase-7) [nM]	IC50 (Caspase-6) [nM]	IC50 (Caspase-3) [nM]	IC50 (Caspase-1) [nM]
COC[C@@H]1CCCN1S(=O)(=O)c1ccc2c(c1)C(=O)C(=O)N2Cc1ccc(OCC(O)CF)cc1 (stereo partly drawn)	5	> 500000	145	> 500000
COC[C@@H]1CCCN1S(=O)(=O)c1ccc2c(c1)C(=O)C(=O)N2CCC(O)CO (stereo partly drawn)	61	> 500000	275	> 500000
COC[C@@H]1CCCN1S(=O)(=O)c1ccc2c(c1)C(=O)C(=O)N2Cc1ccc(C(F)CBr)cc1 (stereo partly drawn)	16	> 500000	43	> 500000
C=CCOc1ccc(CN2C(=O)C(=O)c3cc(S(=O)(=O)N4CCC[C@H]4COC)ccc32)cc1	0.6	> 500000	10	> 500000
COC[C@@H]1CCCN1S(=O)(=O)c1ccc2c(c1)C(=O)C(=O)N2CCC1CO1 (stereo partly drawn)	68	> 500000	151	> 500000
COC[C@@H]1CCCN1S(=O)(=O)c1ccc2c(c1)C(=O)C(=O)N2CCC(O)CF (stereo partly drawn)	99	> 500000	3.6	> 500000
COC[C@@H]1CCCN1S(=O)(=O)c1ccc2c(c1)C(=O)C(=O)N2Cc1ccc(OCC2CO2)cc1 (stereo partly drawn)	2.4	> 500000	42	> 500000
COC[C@@H]1CCCN1S(=O)(=O)c1ccc2c(c1)C(=O)C(=O)N2C[C@H]1CO1	9	> 500000	17	3160
C=CCCCCCCCCCN1C(=O)C(=O)c2cc(S(=O)(=O)N3CCC[C@H]3COC)ccc21	111	> 500000	74	> 500000
COC[C@@H]1CCCN1S(=O)(=O)c1ccc2c(c1)C(=O)C(=O)N2CCCCCCCCCC1CO1 (stereo partly drawn)	61	> 500000	23	> 500000
COC[C@@H]1CCCN1S(=O)(=O)c1ccc2c(c1)C(=O)C(=O)N2Cc1ccc(C2CO2)cc1 (stereo partly drawn)	1.9	> 500000	6.6	> 500000
COC[C@@H]1CCCN1S(=O)(=O)c1ccc2c(c1)C(=O)C(=O)N2C[C@H](O)CF	349	> 500000	19	> 500000
COC[C@@H]1CCCN1S(=O)(=O)c1ccc2c(c1)C(=O)C(=O)N2		> 500000		> 500000

Second part, the compound after the results:

IC50 (Caspase-7) [nM]	IC50 (Caspase-6) [nM]	IC50 (Caspase-3) [nM]	IC50 (Caspase-1) [nM]	SMILES
304	> 500000	2.4	> 500000	CN1C(=O)C(=O)c2cc(S(=O)(=O)N3CCC[C@H]3COc3ccccc3)ccc21
1660		1880		COC[C@@H]1CCCN1S(=O)(=O)c1ccc2c(c1)C(=O)C(=O)N2CC(F)(F)CBr
50	> 500000	31	> 500000	C=CCCN1C(=O)C(=O)c2cc(S(=O)(=O)N3CCC[C@H]3COC)ccc21
7.6	> 500000	80	> 500000	COC[C@@H]1CCCN1S(=O)(=O)c1ccc2c(c1)C(=O)C(=O)N2Cc1ccc(C(F)CO)cc1 (stereo partly drawn)
43	> 500000	11	> 500000	COC[C@@H]1CCCN1S(=O)(=O)c1ccc2c(c1)C(=O)C(=O)N2C[C@H](O)CO
24	> 500000	25	> 500000	C=CCN1C(=O)C(=O)c2cc(S(=O)(=O)N3CCC[C@H]3COC)ccc21
7.2	> 500000	9.3	> 500000	C=Cc1ccc(CN2C(=O)C(=O)c3cc(S(=O)(=O)N4CCC[C@H]4COC)ccc32)cc1
	> 500000		> 500000	O=C1Nc2ccc(S(=O)(=O)N3CCC[C@H]3COc3ccccc3)cc2C1=O
